Results pooled from the literature.
Compare with care: the assays were run in different laboratories.
Target: Homeodomain-interacting protein kinase 1 (HIPK1, Homo sapiens, UniProt Q86Z02)

SMILES | assay | setting | remaining binding
COc1ccc2cc(OCC3(C(=O)O)CN(C(=O)c4ccc(F)cc4)C3)ccc2c1 | cell-free assay, competition with immobilised ligand | 1 µM | 100%
COc1ccnn2ncc(-c3ccnc(N(C)C)n3)c12 | binding | 1 µM | 55%
O=C(NS(=O)(=O)c1ccc(NCC2CCOCC2)c([N+](=O)[O-])c1)c1ccc(N2CCN(Cc3ccc(C(F)(F)F)cc3-c3ccc(Cl)cc3)CC2)cc1Oc1cnc2[nH]ccc2c1 | cell-free assay, competition with immobilised ligand | 1 µM | 84%
COc1cnc(Nc2cccc(S(N)(=O)=O)c2)nc1N1CCN(c2ccccc2)C(=O)C1 | binding, competition with immobilised ligand | 1 µM | 79%
C[C@H]1CCN(c2nccc(-c3cnn4ncccc34)n2)C1 | binding | 1 µM | 40%
O=C(NCCCN1CCOCC1)c1ccc(Nc2nccc(-c3cc4ccccc4s3)n2)cc1 | binding, competition with immobilised ligand | 1 µM | 36%
Cc1cnn2ncc(-c3ccnc(N(C)C)n3)c2c1 | binding | 1 µM | 39%
COc1cc(Nc2nccc(-c3cnn4nc(OC)ccc34)n2)cc(C(F)(F)F)c1 | binding, competition with immobilised ligand | 1 µM | 31%
CN(C)c1nccc(-c2cnc3ncccn23)n1 | binding | 1 µM | 44%
FC(F)(F)c1ccc2c(c1)nc(-c1cccnc1)n2C1CC1 | cell-free assay, competition with immobilised ligand | 1 µM | 100%
CCN1CCN(Cc2ccc(C(=O)Nc3ccc(C)c(Oc4ccc5c(c4)CC(=O)N5)c3)cc2C(F)(F)F)CC1 | binding, competition with immobilised ligand | 1 µM | 83%
CN(C)c1ncc(F)c(-c2cnn3ncccc23)n1 | binding | 1 µM | 75%
CCCCN(CCCC)C(=O)CN1C[C@@H](c2cc(OC)c3c(c2)OCO3)[C@H](C(=O)O)[C@H]1CC(C)(C)CCC | cell-free assay, competition with immobilised ligand | 1 µM | 77.3%
O=C(c1ccc(Nc2nccc(-c3cc4ccccc4s3)n2)cc1)N1CCC(N2CCCC2)CC1 | binding, competition with immobilised ligand | 1 µM | 13%
N[C@H]1CCN(c2nccc(-c3cnn4ncccc34)n2)C1 | binding | 1 µM | 54%
Nc1ncc2c(n1)-c1c([nH]c3ccc(C#CC4CC4)cc13)CCCC2 | binding, competition with immobilised ligand | 1 µM | 87%
O=C(NCCCN1CCOCC1)c1ccc(Nc2ncc(Cl)c(-c3ccc(Cl)s3)n2)cc1 | binding, competition with immobilised ligand | 1 µM | 8.7%
COc1ccc2c(c1)O[C@@H](c1ccc(OC)c(OC)c1)C[C@H]2NC(=O)C1(c2ccc3c(c2)OC(F)(F)O3)CC1 | cell-free assay, competition with immobilised ligand | 1 µM | 86%
O=C(NCC1CCOCC1)c1n[nH]cc1NC(=O)c1c(F)cccc1F | binding, competition with immobilised ligand | 1 µM | 69%
Cc1cc(-n2nc(Cc3cc(F)cc(C(F)(F)F)c3)nc2C)ccc1C(N)=O | cell-free assay, competition with immobilised ligand | 1 µM | 92%
COc1ncc2cc3ccccc3nc2c1C#N | cell-free assay, competition with immobilised ligand | 5 µM | 81%
